Reference: ChEMBL document CHEMBL1152767, “Synthesis and pharmacological evaluation of new arylpiperazines N-[4-[4-(aryl) piperazine-1-yl]-phenyl]-amine derivatives: putative role of 5-HT1A receptors” (2009)
Calls of active or inactive are those of the source. The calls are words filed in the database; no cut-off is given here.

Tests used:
[1] = tested on: Rattus norvegicus; experiment: Anxiolytic activity in Wistar rat assessed as total number of entries at 3 mg/kg, ip administered 60 mins before evaluation and measured during 5 mins by elevated plus-maze test; type: functional; conditions: route intraperitoneal
In short: (§1)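 Male Wistar rats, 6–8 weeks, 120–150 g, given test agents ip (2 ml/kg; vehicle saline with 1% tween 80 and 1% DMSO) 60 min before testing; WAY-100635 0.5 mg/kg ip 15 min before treatment where used. Maze: two open, two closed arms 50 × 10 cm, raised 50 cm; rat placed centrally facing open arm; 5 min video recording; mean ± S.E.M., n = 8.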

[2] = tested on: Rattus norvegicus; experiment: Anxiolytic activity in Wistar rat assessed as number of entries into open arms at 3 mg/kg, ip administered 60 mins before evaluation and measured during 5 mins by elevated plus-maze test; type: functional; conditions: route intraperitoneal; in short: as §1
[3] = tested on: Rattus norvegicus; experiment: Anxiolytic activity in Wistar rat assessed as number of entries into closed arms at 3 mg/kg, ip administered 60 mins before evaluation and measured during 5 mins by elevated plus-maze test; type: functional; conditions: route intraperitoneal; in short: as §1
[4] = tested on: Rattus norvegicus; experiment: Anxiolytic activity in Wistar rat assessed as time spent into open arms at 3 mg/kg, ip administered 60 mins before evaluation and measured during 5 mins by elevated plus-maze test; type: functional; conditions: route intraperitoneal; in short: as §1
[5] = tested on: Rattus norvegicus; experiment: Anxiolytic activity in Wistar rat assessed as total number of entries at 5 mg/kg, ip administered 60 mins before evaluation and measured during 5 mins by elevated plus-maze test; type: functional; conditions: route intraperitoneal
In short: (§2)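 Male Wistar rats, 6–8 weeks, 120–150 g, housed at 25 ± 2 °C with free food and water. Dosed ip at 2 ml/kg in saline with 1% tween 80 and 1% DMSO, which alone served as control; n = 8. Maze arms 50 × 10 cm, 50 cm above floor. Rat placed centrally facing an open arm, recorded by camera between 9:00 and 15:00 h.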

[6] = tested on: Rattus norvegicus; experiment: Anxiolytic activity in Wistar rat assessed as time spent into open arms at 5 mg/kg, ip administered 60 mins before evaluation and measured during 5 mins by elevated plus-maze test; type: functional; conditions: route intraperitoneal; in short: as §2
[7] = tested on: Rattus norvegicus; experiment: Anxiolytic activity in Wistar rat assessed as number of entries into open arms at 5 mg/kg, ip administered 60 mins before evaluation and measured during 5 mins by elevated plus-maze test; type: functional; conditions: route intraperitoneal; in short: as §2
[8] = tested on: Rattus norvegicus; experiment: Anxiolytic activity in Wistar rat assessed as number of entries into closed arms at 5 mg/kg, ip administered 60 mins before evaluation and measured during 5 mins by elevated plus-maze test; type: functional; conditions: route intraperitoneal; in short: as §2
[9] = tested on: Rattus norvegicus; experiment: Anxiolytic activity in Wistar rat assessed as blocked of time spent into open arms at 3 mg/kg, ip administered 60 mins before evaluation and measured during 5 mins by elevated plus-maze test in presence of 0.5 mg/kg, ip WAY-100635; type: functional, organism-based; in short: as §1
[10] = tested on: Rattus norvegicus; experiment: Anxiolytic activity in ip dosed Wistar rat assessed as decrease in glyoxalase 1 activity in brain; type: functional; set-up: scale not given: the % may be the effect or the level left
In short: (§3)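 Rat brain homogenised at 20% in 0.1 M potassium phosphate pH 7.4 with 0.25 M sucrose; spun 800g then 10,500g (4 °C) to give post-mitochondrial supernatant for glutathione reductase, and further 36,000g 1 h for cytosol for glyoxalase 1 (modified Racker method); protein by Lowry with BSA standard.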

[11] = tested on: Rattus norvegicus; experiment: Anxiolytic activity in Wistar rat assessed as decrease in extracellular serotonin level in brain at 3 mg/kg, ip in presence of WAY-100635 relative to control; type: functional; set-up: scale not given: the % may be the effect or the level left; conditions: route intraperitoneal
In short: (§4)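 Male Wistar rats dosed ip (vehicle saline/1% tween 80/1% DMSO), WAY-100635 0.5 mg/kg ip 15 min prior where used; decapitated 1 h after dosing, brains frozen at -80 °C. Tissue sonicated in 0.4 M perchloric acid, citrate/phosphate/EDTA added, centrifuged 12,000g at 4 °C; supernatant run on reversed-phase C18 HPLC with fluorescence detection (ex 280, em 340 nm).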

[12] = tested on: Rattus norvegicus; experiment: Anxiolytic activity in Wistar rat assessed as decrease in extracellular serotonin level in brain at 3 mg/kg, ip relative to control; type: functional, organism-based; set-up: dose 3 mg/kg; in short: as §4
[13] = tested on: Rattus norvegicus; experiment: Anxiolytic activity in Wistar rat assessed as decrease in time spent into open arms treated ip 60 mins before evaluation and measured during 5 mins by elevated plus-maze test in presence of WAY-100635; type: functional; set-up: scale not given: the % may be the effect or the level left; in short: as §1
[14] = tested on: Rattus norvegicus; experiment: Anxiolytic activity in ip dosed Wistar rat assessed as decrease in glutathione reductase activity in brain; type: functional; set-up: scale not given: the % may be the effect or the level left; in short: as §3
[15] = tested on: Rattus norvegicus; experiment: Anxiolytic activity in ip dosed Wistar rat assessed as decrease in extracellular serotonin level in brain coadministered with WAY-100635 relative to control; type: functional; set-up: scale not given: the % may be the effect or the level left; in short: as §4
[16] = tested on: Rattus norvegicus; experiment: Anxiolytic activity in Wistar rat assessed as number of entries into open arms at 1 mg/kg, ip administered 60 mins before evaluation and measured during 5 mins by elevated plus-maze test; type: functional; conditions: route intraperitoneal; in short: as §2
[17] = tested on: Rattus norvegicus; experiment: Anxiolytic activity in Wistar rat assessed as time spent into open arms at 1 mg/kg, ip administered 60 mins before evaluation and measured during 5 mins by elevated plus-maze test; type: functional; conditions: route intraperitoneal; in short: as §2
[18] = tested on: Rattus norvegicus; experiment: Anxiolytic activity in Wistar rat assessed as total number of entries at 1 mg/kg, ip administered 60 mins before evaluation and measured during 5 mins by elevated plus-maze test; type: functional; conditions: route intraperitoneal; in short: as §2
[19] = tested on: Rattus norvegicus; experiment: Anxiolytic activity in Wistar rat assessed as number of entries into closed arms at 1 mg/kg, ip administered 60 mins before evaluation and measured during 5 mins by elevated plus-maze test; type: functional; conditions: route intraperitoneal; in short: as §2

Q: `O=C(Nc1ccc(N2CCN(c3ccccc3Cl)CC2)cc1)c1ccc(Cl)nc1` was tested. Which Activity [1] did it give?
A: 12.98

Q: And the Activity [2]?
A: 24.56%

Q: What about the Activity [3] of the same molecule?
A: 9.8

Q: And the Activity [4]?
A: 53.67%

Q: How did the Activity [5] turn out when `O=C1CC2(CCCC2)CC(=O)N1CCCCN1CCN(c2ncccn2)CC1` [BUSPIRONE] was run?
A: 14.26

Q: What about the Activity [6] of the same molecule?
A: 85.56%

Q: What about the Activity [7] of the same molecule?
A: 37.52%

Q: And the Activity [8]?
A: 8.91

Q: How did the Activity [9] turn out when `CCOC(=O)Nc1ccc(N2CCN(c3ccccc3)CC2)cc1` was run?
A: inactive

Q: What about the Activity [10] of the same molecule?
A: 20%

Q: And the Activity [11]?
A: 38%

Q: And the Activity [1]?
A: 15.48

Q: And the Activity [2]?
A: 40.64%

Q: What about the Activity [12] of the same molecule?
A: Active

Q: And the Activity [13]?
A: 35%

Q: What about the Activity [14] of the same molecule?
A: 15%

Q: And the Activity [15]?
A: 30%

Q: What about the Activity [3] of the same molecule?
A: 9.19

Q: And the Activity [4]?
A: 87.6%

Q: Which Activity [1] does the source give for `COc1ccccc1N1CCN(c2ccc(NC(=O)c3ccc(Cl)nc3)cc2)CC1` here?
A: 15.26

Q: What about the Activity [2] of the same molecule?
A: 28.42%

Q: What about the Activity [3] of the same molecule?
A: 10.93

Q: And the Activity [4]?
A: 54.69%

Q: For `CCOC(=O)Nc1ccc(N2CCN(c3ccccc3Cl)CC2)cc1`, which Activity [1] is on record?
A: 13.98

Q: What about the Activity [2] of the same molecule?
A: 30.27%

Q: And the Activity [3]?
A: 9.75

Q: And the Activity [4]?
A: 58.98%

Q: Which Activity [1] does the source give for `CC(=O)Nc1ccc(N2CCN(CCc3ccccc3)CC2)cc1` here?
A: 13.86

Q: And the Activity [2]?
A: 25.98%

Q: What about the Activity [3] of the same molecule?
A: 10.26

Q: And the Activity [4]?
A: 53.67%

Q: How did the Activity [1] turn out when `CC(=O)Nc1ccc(N2CCN(c3ccccc3Cl)CC2)cc1` was run?
A: 16.82

Q: What about the Activity [2] of the same molecule?
A: 26.89%

Q: And the Activity [3]?
A: 12.3

Q: What about the Activity [4] of the same molecule?
A: 57.3%

Q: What does the source list for `COc1ccccc1N1CCN(c2ccc(NC(C)=O)cc2)CC1`?
A: Activity [1]: 15.45; Activity [2]: 28.74%; Activity [3]: 9.01; Activity [4]: 58.77%

Q: What does the source list for `O=C(Nc1ccc(N2CCN(CCc3ccccc3)CC2)cc1)c1ccc(Cl)nc1`?
A: Activity [1]: 14.48; Activity [2]: 22.9%; Activity [3]: 11.17; Activity [4]: 50.58%

Q: For `CCOC(=O)Nc1ccc(N2CCN(c3ccccc3OC)CC2)cc1`, which Activity [10] is on record?
A: 17%

Q: What about the Activity [11] of the same molecule?
A: 32%

Q: And the Activity [1]?
A: 18.21

Q: What about the Activity [2] of the same molecule?
A: 35.23%

Q: What about the Activity [12] of the same molecule?
A: Active

Q: What about the Activity [13] of the same molecule?
A: 20%

Q: What about the Activity [14] of the same molecule?
A: 12%

Q: And the Activity [15]?
A: 24%

Q: And the Activity [3]?
A: 11.8

Q: What about the Activity [4] of the same molecule?
A: 84.36%

Q: `CC(=O)Nc1ccc(N2CCN(c3ccccc3)CC2)cc1` was tested. Which Activity [1] did it give?
A: 14.28

Q: What about the Activity [2] of the same molecule?
A: 29.42%

Q: What about the Activity [3] of the same molecule?
A: 10.08

Q: And the Activity [4]?
A: 62.67%

Q: How did the Activity [1] turn out when `CCOC(=O)Nc1ccc(N2CCN(CCc3ccccc3)CC2)cc1` was run?
A: 13.85

Q: And the Activity [2]?
A: 28.49%

Q: What about the Activity [3] of the same molecule?
A: 9.91

Q: And the Activity [4]?
A: 53.94%

Q: How did the Activity [16] turn out when `CN1C(=O)CN=C(c2ccccc2)c2cc(Cl)ccc21` [DIAZEPAM] was run?
A: 45.16%

Q: What about the Activity [17] of the same molecule?
A: 105.36%

Q: And the Activity [18]?
A: 18.47

Q: And the Activity [19]?
A: 10.13

Q: Which results are given for `O=C(Nc1ccc(N2CCN(c3ccccc3)CC2)cc1)c1ccc(Cl)nc1`?
A: Activity [1]: 16.46; Activity [2]: 27.48%; Activity [3]: 11.94; Activity [4]: 56.94%
